Columns and labels:
Mus musculus [1] = experiment: Toxicity in collagen-induced B10.RIII mouse arthritis model assessed as change in insulin level at 100 mg/kg, po qd for 35 days relative to 1% methylcellulose-treated control; type: organism-based; parameters: dose 100 mg/kg, route oral; details: in vivo, 840 h
Outline: (§1)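 Female B10.RIII mice were immunized at 12–15 weeks with porcine type II collagen emulsified in complete Freund's adjuvant (100 μg intradermal, tail base). Animals were enrolled at first arthritis signs, 10 per group, and dosed orally once daily for five weeks in 1% methylcellulose. Paws were scored 1–4 each (max 16), with AUC taken. Serum was collected at day 35. Femur cortical thickness was measured by microCT in non-immunized, age-matched mice given the same dosing.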

Mus musculus [2] = experiment: Toxicity in collagen-induced B10.RIII mouse arthritis model assessed as change in free fatty acid level at 100 mg/kg, po qd for 35 days relative to 1% methylcellulose-treated control; type: organism-based; parameters: dose 100 mg/kg, route oral; details: in vivo, 840 h; outline: as §1
Mus musculus [3] = experiment: Toxicity in collagen-induced B10.RIII mouse arthritis model assessed as change in triglyceride level at 100 mg/kg, po qd for 35 days relative to 1% methylcellulose-treated control; type: organism-based; parameters: dose 100 mg/kg, route oral; details: in vivo, 840 h; outline: as §1
Mus musculus [4] = experiment: Toxicity in collagen-induced B10.RIII mouse arthritis model assessed as change in body fat at 100 mg/kg, po qd for 35 days relative to 1% methylcellulose-treated control; type: organism-based; parameters: dose 100 mg/kg, route oral; details: in vivo, 840 h; outline: as §1
Mus musculus [5] = experiment: Toxicity in collagen-induced B10.RIII mouse arthritis model assessed as change in AUC at 100 mg/kg, po qd for 35 days relative to 1% methylcellulose-treated control; type: organism-based; parameters: dose 100 mg/kg, route oral; details: in vivo, 840 h; outline: as §1
[6] = Volume of distribution at steady state in rat at 5 mg/kg, iv and 30 mg/kg, po; type: ADME, organism-based; details: in vivo, read-out: Vdss
Outline: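 Rat pharmacokinetics: single intravenous dose of 5 mg/kg in 80/20 PEG/water, plus a separate oral dose of 30 mg/kg in 80/18/2 PEG/water/Tween. Steady-state volume of distribution is from the iv arm; clearance, half-life and oral bioavailability come from the same study.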

Rattus norvegicus [7] = experiment: Clearance in rat at 5 mg/kg, iv and 30 mg/kg, po; type: ADME, organism-based; details: in vivo
Outline: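 Rat PK: 5 mg/kg iv in 80/20 PEG/water and 30 mg/kg po in 80/18/2 PEG/water/Tween.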

Mus musculus [8] = experiment: Toxicity in nonimmunized, nondiseased mouse assessed as change in femur cortical thickness at 100 mg/kg, po qd for 35 days relative to 1% methylcellulose-treated control; details: in vivo, 840 h
Mus musculus [9] = experiment: Toxicity in collagen-induced B10.RIII mouse arthritis model assessed as change in femur cortical thickness at 100 mg/kg, po qd for 35 days relative to 30% cremophor-treated control; type: organism-based; parameters: dose 100 mg/kg, route oral; details: in vivo, 840 h
Outline: (§2)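 Female B10.RIII mice were immunized with porcine type II collagen in complete Freund's adjuvant, enrolled at arthritis onset (10/group), and dosed orally once daily for five weeks in 30% cremophor vehicle. Four paws were scored 1–4 (max 16), as AUC. Serum biomarkers were taken at day 35. Femur cortical thickness was measured by microCT in non-immunized, age-matched mice dosed identically.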

Mus musculus [10] = experiment: Toxicity in collagen-induced B10.RIII mouse arthritis model assessed as change in insulin level at 100 mg/kg, po qd for 35 days relative to 30% cremophor-treated control; type: organism-based; parameters: dose 100 mg/kg, route oral; details: in vivo, 840 h; outline: as §2
Mus musculus [11] = experiment: Toxicity in collagen-induced B10.RIII mouse arthritis model assessed as change in free fatty acid level at 100 mg/kg, po qd for 35 days relative to 30% cremophor-treated control; type: organism-based; parameters: dose 100 mg/kg, route oral; details: in vivo, 840 h; outline: as §2
Mus musculus [12] = experiment: Toxicity in collagen-induced B10.RIII mouse arthritis model assessed as change in body fat at 100 mg/kg, po qd for 35 days relative to 30% cremophor-treated control; type: organism-based; parameters: dose 100 mg/kg, route oral; details: in vivo, 840 h; outline: as §2
Mus musculus [13] = experiment: Toxicity in collagen-induced B10.RIII mouse arthritis model assessed as change in AUC at 100 mg/kg, po qd for 35 days relative to 30% cremophor-treated control; type: organism-based; parameters: dose 100 mg/kg, route oral; details: in vivo, 840 h; outline: as §2
Rattus norvegicus [14] = experiment: Clearance in rat at 2 mg/kg, iv and 30 mg/kg, po; type: ADME, organism-based; details: in vivo
Outline: (§3)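 Rat PK: 2 mg/kg iv in 80/20 PEG/water and 30 mg/kg po in 80/18/2 PEG/water/Tween.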

[15] = Volume of distribution at steady state in rat at 2 mg/kg, iv and 30 mg/kg, po; type: ADME, organism-based; details: in vivo, read-out: Vdss; outline: as §3

Row | Structure (SMILES) | Activity (Mus musculus [1]) | Activity (Mus musculus [2]) | Activity (Mus musculus [3]) | Activity (Mus musculus [4]) | Activity (Mus musculus [5]) | Vd [6] | CL (Rattus norvegicus [7]) | Activity (Mus musculus [8]) | Activity (Mus musculus [9]) | Activity (Mus musculus [10]) | Activity (Mus musculus [11]) | Activity (Mus musculus [12]) | Activity (Mus musculus [13]) | CL (Rattus norvegicus [14]) | Vd [15]
1 | Cc1ccc(F)cc1C(C)(C)C[C@@](O)(Cc1cc2ncncc2[nH]1)C(F)(F)F | 17% | 14% | -14% | 32% | -57% | 2.1 L/kg | 61% | -6% |  |  |  |  |  |  | 
2 | Cc1ccc(F)cc1C(C)(C)C[C@@](O)(Cc1cc2nnccc2[nH]1)C(F)(F)F |  |  |  |  |  |  |  |  | -8% | -36% | -2% | 8% | -53% | > 100% | 3.7 L/kg
